Measurements: ChEMBL document CHEMBL4390639, “Design, Synthesis, and Biological Evaluation of Novel Allosteric Protein Disulfide Isomerase Inhibitors” (J Med Chem, 2019)
The source made the active and inactive calls. No cut-off for these calls is given here.

Tests used:
[1] = tested on: Protein disulfide-isomerase (Homo sapiens), P07237 [H256A]; test: Inhibition of recombinant human N-terminal His-tagged PDI H256A mutant expressed in Escherichia coli BL21 (DE3) pLysS at 100 uM measured after 1 hr by ANS dye based fluorescence spectra analysis
U-87 MG [2] = test: Down regulation of HLA-DQB1 gene expression in human U87MG cells at 16 uM incubated for 4 hrs followed by bromouridine addition during last 30 mins of incubation by TRIzol-reagent based Bru-Seq analysis relative to control; type: functional, U-87MG ATCC
Summary of the method: (§1)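 U87MG cells exposed to compound or DMSO vehicle for 4 h, with 2 mM bromouridine added for the final 30 min. Total RNA isolated with TRIzol; Bru-labelled nascent RNA captured on anti-BrdU antibody-conjugated magnetic beads and sequenced. Transcript abundance expressed as RPKM relative to DMSO. Experiment performed once.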

U-87 MG [3] = test: Up regulation of NMRAL2P gene expression in human U87MG cells at 16 uM incubated for 4 hrs followed by bromouridine addition during last 30 mins of incubation by TRIzol-reagent based Bru-Seq analysis relative to control; type: functional, U-87MG ATCC; summary of the method: as §1
U-87 MG [4] = test: Down regulation of KCTD4 gene expression in human U87MG cells at 16 uM incubated for 4 hrs followed by bromouridine addition during last 30 mins of incubation by TRIzol-reagent based Bru-Seq analysis relative to control; type: functional, U-87MG ATCC
U-87 MG [5] = test: Down regulation of CTGF gene expression in human U87MG cells at 16 uM incubated for 4 hrs followed by bromouridine addition during last 30 mins of incubation by TRIzol-reagent based Bru-Seq analysis relative to control; type: functional, U-87MG ATCC
U-87 MG [6] = test: Up regulation of AC087672.3 gene expression in human U87MG cells at 16 uM incubated for 4 hrs followed by bromouridine addition during last 30 mins of incubation by TRIzol-reagent based Bru-Seq analysis relative to control; type: functional, U-87MG ATCC; summary of the method: as §1
U-87 MG [7] = test: Down regulation of AC006206.2 gene expression in human U87MG cells at 16 uM incubated for 4 hrs followed by bromouridine addition during last 30 mins of incubation by TRIzol-reagent based Bru-Seq analysis relative to control; type: functional, U-87MG ATCC; summary of the method: as §1
U-87 MG [8] = test: Up regulation of BAG3 gene expression in human U87MG cells at 16 uM incubated for 4 hrs followed by bromouridine addition during last 30 mins of incubation by TRIzol-reagent based Bru-Seq analysis relative to control; type: functional, U-87MG ATCC; summary of the method: as §1
U-87 MG [9] = test: Up regulation of AKR1C1 gene expression in human U87MG cells at 16 uM incubated for 4 hrs followed by bromouridine addition during last 30 mins of incubation by TRIzol-reagent based Bru-Seq analysis relative to control; type: functional, U-87MG ATCC; summary of the method: as §1
U-87 MG [10] = test: Up regulation of HSPA1B gene expression in human U87MG cells at 16 uM incubated for 4 hrs followed by bromouridine addition during last 30 mins of incubation by TRIzol-reagent based Bru-Seq analysis relative to control; type: functional, U-87MG ATCC; summary of the method: as §1
U-87 MG [11] = test: Up regulation of VEGFD gene expression in human U87MG cells at 16 uM incubated for 4 hrs followed by bromouridine addition during last 30 mins of incubation by TRIzol-reagent based Bru-Seq analysis relative to control; type: functional, U-87MG ATCC
U-87 MG [12] = test: Up regulation of FTH1 gene expression in human U87MG cells at 16 uM incubated for 4 hrs followed by bromouridine addition during last 30 mins of incubation by TRIzol-reagent based Bru-Seq analysis relative to control; type: functional, U-87MG ATCC; summary of the method: as §1
U-87 MG [13] = test: Up regulation of EID3 gene expression in human U87MG cells at 16 uM incubated for 4 hrs followed by bromouridine addition during last 30 mins of incubation by TRIzol-reagent based Bru-Seq analysis relative to control; type: functional, U-87MG ATCC; summary of the method: as §1
U-87 MG [14] = test: Down regulation of GGT4P gene expression in human U87MG cells at 16 uM incubated for 4 hrs followed by bromouridine addition during last 30 mins of incubation by TRIzol-reagent based Bru-Seq analysis relative to control; type: functional, U-87MG ATCC
U-87 MG [15] = test: Up regulation of NMRAL2P gene expression in human U87MG cells at 10 uM incubated for 4 hrs followed by bromouridine addition during last 30 mins of incubation by TRIzol-reagent based Bru-Seq analysis relative to control; type: functional, U-87MG ATCC
Summary of the method: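 Nascent transcription (Bru-seq) in U87MG cells: treatment at 10 μM for 4 h, with 2 mM bromouridine added for the final 30 min. Total RNA isolated with TRIzol; Bru-labelled RNA captured using anti-BrdU antibody on magnetic beads, then sequenced. Transcript traces reported as RPKM compared with DMSO-treated cells. Single experiment.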

U-87 MG [16] = test: Down regulation of DUT gene expression in human U87MG cells at 10 uM incubated for 4 hrs followed by bromouridine addition during last 30 mins of incubation by TRIzol-reagent based Bru-Seq analysis relative to control; type: functional, U-87MG ATCC
U-87 MG [17] = test: Down regulation of CTHRC1 gene expression in human U87MG cells at 10 uM incubated for 4 hrs followed by bromouridine addition during last 30 mins of incubation by TRIzol-reagent based Bru-Seq analysis relative to control; type: functional, U-87MG ATCC
A 172 = test: Antimigratory activity against human A172 cells at 10 uM measured after 4 hrs by Giemsa staining based transwell migration assay; type: functional, cell-based
Summary of the method: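 A172 cells (1 x 10^5) were treated with compound and seeded into inserts with 8.0 μm PET membrane in serum-free medium. DMEM with 10% FBS was in the lower well; wells without FBS served as control. After 4 h, migrated cells were Giemsa-stained and imaged at 10X, 5 fields per well.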

U-87 MG [18] = test: Up regulation of HMOX1 gene expression in human U87MG cells at 10 uM incubated for 4 hrs followed by bromouridine addition during last 30 mins of incubation by TRIzol-reagent based Bru-Seq analysis relative to control; type: functional, U-87MG ATCC; summary of the method: as §1
U-87 MG [19] = test: Up regulation of HSPH1 gene expression in human U87MG cells at 10 uM incubated for 4 hrs followed by bromouridine addition during last 30 mins of incubation by TRIzol-reagent based Bru-Seq analysis relative to control; type: functional, U-87MG ATCC; summary of the method: as §1
U-87 MG [20] = test: Down regulation of LYPD6 gene expression in human U87MG cells at 10 uM incubated for 4 hrs followed by bromouridine addition during last 30 mins of incubation by TRIzol-reagent based Bru-Seq analysis relative to control; type: functional, U-87MG ATCC
U-87 MG [21] = test: Down regulation of AKAP5 gene expression in human U87MG cells at 10 uM incubated for 4 hrs followed by bromouridine addition during last 30 mins of incubation by TRIzol-reagent based Bru-Seq analysis relative to control; type: functional, U-87MG ATCC
U-87 MG [22] = test: Down regulation of LRRC63 gene expression in human U87MG cells at 10 uM incubated for 4 hrs followed by bromouridine addition during last 30 mins of incubation by TRIzol-reagent based Bru-Seq analysis relative to control; type: functional, U-87MG ATCC
U-87 MG [23] = test: Down regulation of FBXO43 gene expression in human U87MG cells at 10 uM incubated for 4 hrs followed by bromouridine addition during last 30 mins of incubation by TRIzol-reagent based Bru-Seq analysis relative to control; type: functional, U-87MG ATCC; summary of the method: as §1
U-87 MG [24] = test: Up regulation of DNAJB1 gene expression in human U87MG cells at 10 uM incubated for 4 hrs followed by bromouridine addition during last 30 mins of incubation by TRIzol-reagent based Bru-Seq analysis relative to control; type: functional, U-87MG ATCC; summary of the method: as §1

Protein disulfide-isomerase (Homo sapiens), P07237 [H256A], sequence (P07237 whole entry H256A): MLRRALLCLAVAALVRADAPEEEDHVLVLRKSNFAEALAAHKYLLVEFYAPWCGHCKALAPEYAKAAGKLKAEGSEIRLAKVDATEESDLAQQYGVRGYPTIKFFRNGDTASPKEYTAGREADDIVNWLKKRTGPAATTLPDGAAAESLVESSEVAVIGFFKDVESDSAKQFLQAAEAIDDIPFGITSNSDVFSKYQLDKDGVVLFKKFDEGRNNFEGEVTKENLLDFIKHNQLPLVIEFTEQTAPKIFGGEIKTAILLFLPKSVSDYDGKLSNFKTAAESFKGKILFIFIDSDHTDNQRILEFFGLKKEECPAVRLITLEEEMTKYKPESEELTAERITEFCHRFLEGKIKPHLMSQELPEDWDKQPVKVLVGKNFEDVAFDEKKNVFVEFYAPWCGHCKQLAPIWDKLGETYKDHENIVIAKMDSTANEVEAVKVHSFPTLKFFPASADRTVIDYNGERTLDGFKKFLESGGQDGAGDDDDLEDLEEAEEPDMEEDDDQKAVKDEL

In the case of `CCCCCN(CCCCC)S(=O)(=O)c1ccc(C(=O)/C=C/c2cccc(O)c2)cc1`, the inhibition [1] is reported as “Active”.
`COC(=O)c1cccc(/C=C/C(=O)c2cccc(O)c2)c1` was tested, and the “fold change (FC)” value (U-87 MG [2]) was 3.7, the “fold change (FC)” value (U-87 MG [3]) was 15 and the log2FC (U-87 MG [3]) was 4.1. For the same compound, the “fold change (FC)” value (U-87 MG [4]) was 3, the “fold change (FC)” value (U-87 MG [5]) was 3.1 and the “fold change (FC)” value (U-87 MG [6]) was 3.8. The “fold change (FC)” value (U-87 MG [7]) was 3.9, the “fold change (FC)” value (U-87 MG [8]) was 1.9 and the “fold change (FC)” value (U-87 MG [9]) was 8.1. For the same compound, the “fold change (FC)” value (U-87 MG [10]) was 10.2, the “fold change (FC)” value (U-87 MG [11]) was 6.2 and the “fold change (FC)” value (U-87 MG [12]) was 1.9. For the same compound, the “fold change (FC)” value (U-87 MG [13]) was 4.8 and the “fold change (FC)” value (U-87 MG [14]) was 3.3.
`CCCCCN(CCCCC)S(=O)(=O)c1ccc(C(=O)/C=C/c2cccc(C#N)c2)cc1` was tested, and the log2FC (U-87 MG [15]) was 2.72, the “fold change (FC)” value (U-87 MG [16]) was 2.3 and the “fold change (FC)” value (U-87 MG [17]) was 2.4. The Activity (A 172) was “Active”, the “fold change (FC)” value (U-87 MG [18]) was 27.6 and the “fold change (FC)” value (U-87 MG [19]) was 20. For the same compound, the “fold change (FC)” value (U-87 MG [20]) was 3.1, the “fold change (FC)” value (U-87 MG [21]) was 3.4 and the “fold change (FC)” value (U-87 MG [22]) was 2.5. For the same compound, the “fold change (FC)” value (U-87 MG [23]) was 2.7 and the “fold change (FC)” value (U-87 MG [24]) was 16.9.
